From ChEMBL document CHEMBL1125376, “Class III antiarrhythmic activity of novel substituted 4-[(methylsulfonyl)amino]benzamides and sulfonamides” (J Med Chem, 1992)
Where “and” joins values, the source holds several entries; their conditions need not be identical. Identical values can stand only once.

Assays:
Canis familiaris [1] = test: Effect on ventricular effective refractory period, after intravenous administration in open-chest anesthetized dogs at dose of 2.5 mg/kg; format: functional, Canis lupus familiaris, Cardiac ventricle
Summary of the method: (§1)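 Mongrel dogs, pentobarbital-anesthetized (30 mg/kg iv plus 5 mg/kg per h), open chest. Compound given iv. Atrial and ventricular effective refractory periods and conduction times measured during pacing at 300 ms, along with heart rate and mean arterial pressure. Two doses per compound, chosen from dose-response runs. Values are % change from predrug, mean ± SE.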

Canis familiaris [2] = test: Effect on atrial effective refractory period, after intravenous administration in open-chest anesthetized dogs at dose of 5.0 mg/kg; format: functional, Canis lupus familiaris, Cardiac atrium
Canis familiaris [3] = test: Effect on ventricular conduction time, after intravenous administration in open-chest anesthetized dogs at dose of 2.5 mg/kg; format: functional, Canis lupus familiaris, Cardiac ventricle
Canis familiaris [4] = test: Effect on heart rate, after intravenous administration in open-chest anesthetized dogs at dose of 5.0 mg/kg; format: functional, Canis lupus familiaris
Canis familiaris [5] = species on record: Canis familiaris; test: Effect on the transmembrane potential of dog Purkinje fibers paced at a basic cycle length of stimulation of 300 ms, repolarization time to -60 mV; format: functional; conditions: Canis lupus familiaris; Purkinje fiber
Summary of the method: (§2)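 Purkinje fiber bundles were taken from pentobarbital-anesthetized mongrel dogs. They were superfused at 37.5-38.0 °C with Tyrode's (mM: NaCl 138, KCl 4, CaCl2 2, NaHCO3 24, MgCl2 0.5, Na2HPO4 1.8, dextrose 5) gassed with 95% O2-5% CO2, pH 7.3-7.4. Stimulation used 2.0 ms pulses at twice threshold. Fibers were equilibrated ≥1 h before drug. Action potentials were recorded at 4-6 sites and averaged per fiber.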

Canis familiaris [6] = test: Effect on atrial conduction time, after intravenous administration in open-chest anesthetized dogs at dose of 2.5 mg/kg; format: functional, Canis lupus familiaris, Cardiac atrium
Canis familiaris [7] = species on record: Canis familiaris; test: Effect on the transmembrane potential of dog Purkinje fibers paced at a basic cycle length of stimulation of 1000 ms, repolarization time to -60 mV; format: functional; conditions: Canis lupus familiaris; Purkinje fiber; summary of the method: as §2
Canis familiaris [8] = test: Effect on atrial conduction time, after intravenous administration in open-chest anesthetized dogs at dose of 5.0 mg/kg; format: functional, Canis lupus familiaris, Cardiac atrium
Canis familiaris [9] = test: Effect on mean arterial pressure, after intravenous administration in open-chest anesthetized dogs at dose of 2.5 mg/kg; format: functional, Canis lupus familiaris, Artery
Canis familiaris [10] = test: Effect on ventricular effective refractory period, after intravenous administration in open-chest anesthetized dogs at dose of 5.0 mg/kg; format: functional, Canis lupus familiaris, Cardiac ventricle; summary of the method: as §1
Canis familiaris [11] = test: Effect on mean arterial pressure, after intravenous administration in open-chest anesthetized dogs at dose of 5.0 mg/kg; format: functional, Canis lupus familiaris, Artery
Canis familiaris [12] = test: Effect on heart rate, after intravenous administration in open-chest anesthetized dogs at dose of 2.5 mg/kg; format: functional, Canis lupus familiaris
Canis familiaris [13] = test: Effect on ventricular conduction time, after intravenous administration in open-chest anesthetized dogs at dose of 5.0 mg/kg; format: functional, Canis lupus familiaris, Cardiac ventricle
Canis familiaris [14] = test: Effect on atrial effective refractory period, after intravenous administration in open-chest anesthetized dogs at dose of 2.5 mg/kg; format: functional, Canis lupus familiaris, Cardiac atrium
Canis familiaris [15] = species on record: Canis familiaris; test: Effect on the transmembrane potential of dog Purkinje fibers paced at a basic cycle length of stimulation of 1000 ms, repolarization time to -60 mV at 0.3 uM concentration; format: functional; conditions: Canis lupus familiaris, Purkinje fiber; summary of the method: as §2
Canis familiaris [16] = test: Effect on atrial effective refractory period, after intravenous administration in open-chest anesthetized dogs at dose of 1.0 mg/kg
Canis familiaris [17] = species on record: Canis familiaris; test: Effect on the transmembrane potential of dog Purkinje fibers paced at a basic cycle length of stimulation of 300 ms, repolarization time to -60 mV at 0.3 uM concentration; format: functional; conditions: Canis lupus familiaris, Purkinje fiber; summary of the method: as §2
[18] = Maximum rate of depolarization of the upstroke of the action potential at 3 uM concentration; set-up: unit not given beside the values
Summary of the method: (§3)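 Purkinje fiber bundles from pentobarbital-anesthetized mongrel dogs, superfused at 37.5-38.0 °C with Tyrode's solution (95% O2-5% CO2, pH 7.3-7.4). Stimulation with 2.0 ms square pulses at 2× threshold. Fibers equilibrated at least 1 h before drug. Action potentials recorded at four to six sites, control vs drug, and averaged per fiber.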

Canis familiaris [19] = species on record: Canis familiaris; test: Effect on the transmembrane potential of dog Purkinje fibers paced at a basic cycle length of stimulation of 1000 ms, repolarization time to -60 mV, at a concentration of 3 uM; format: functional; conditions: Canis lupus familiaris, Purkinje fiber; summary of the method: as §2
Canis familiaris [20] = species on record: Canis familiaris; test: Effect on the transmembrane potential of dog Purkinje fibers paced at a basic cycle length of stimulation of 300 ms, repolarization time to -60 mV, at a concentration of 3 uM; format: functional; conditions: Canis lupus familiaris, Purkinje fiber; summary of the method: as §2
Canis familiaris [21] = test: Effect on ventricular effective refractory period, after intravenous administration in open-chest anesthetized dogs at dose of 1.0 mg/kg; format: functional, Canis lupus familiaris, Cardiac ventricle; summary of the method: as §1
Canis familiaris [22] = test: Effect on ventricular effective refractory period, after intravenous administration in open-chest anesthetized dogs at dose of 0.1 mg/kg; format: functional, Canis lupus familiaris, Cardiac ventricle
Canis familiaris [23] = test: Effect on atrial effective refractory period, after intravenous administration in open-chest anesthetized dogs at dose of 0.1 mg/kg; format: functional, Canis lupus familiaris, Cardiac atrium
Canis familiaris [24] = species on record: Canis familiaris; test: Effect on the transmembrane potential of dog Purkinje fibers paced at a basic cycle length of stimulation of 300 ms, repolarization time to -60 mV, at a concentration of 0.3 uM; format: functional; conditions: Canis lupus familiaris, Purkinje fiber; summary of the method: as §2
Canis familiaris [25] = test: Effect on ventricular conduction time, after intravenous administration in open-chest anesthetized dogs at dose of 1.0 mg/kg; format: functional, Canis lupus familiaris, Cardiac ventricle
Canis familiaris [26] = test: Effect on heart rate, after intravenous administration in open-chest anesthetized dogs at dose of 1.0 mg/kg; format: functional, Canis lupus familiaris
Canis familiaris [27] = test: Effect on ventricular conduction time, after intravenous administration in open-chest anesthetized dogs at dose of 0.1 mg/kg; format: functional, Canis lupus familiaris, Cardiac ventricle
Canis familiaris [28] = test: Effect on mean arterial pressure, after intravenous administration in open-chest anesthetized dogs at dose of 0.1 mg/kg; format: functional, Canis lupus familiaris, Artery
Canis familiaris [29] = test: Effect on atrial conduction time, after intravenous administration in open-chest anesthetized dogs at dose of 0.1 mg/kg; format: functional, Canis lupus familiaris, Cardiac atrium
Canis familiaris [30] = species on record: Canis familiaris; test: Effect on the transmembrane potential of dog Purkinje fibers paced at a basic cycle length of stimulation of 1000 ms, repolarization time to -60 mV, at a concentration of 0.3 uM; format: functional; conditions: Canis lupus familiaris, Purkinje fiber; summary of the method: as §2
Canis familiaris [31] = test: Effect on mean arterial pressure, after intravenous administration in open-chest anesthetized dogs at dose of 1.0 mg/kg; format: functional, Canis lupus familiaris, Artery
Canis familiaris [32] = test: Effect on atrial conduction time, after intravenous administration in open-chest anesthetized dogs at dose of 1.0 mg/kg; format: functional, Canis lupus familiaris, Cardiac atrium
Canis familiaris [33] = test: Effect on heart rate, after intravenous administration in open-chest anesthetized dogs at dose of 0.1 mg/kg; format: functional, Canis lupus familiaris
Canis familiaris [34] = test: Effect on atrial effective refractory period, after intravenous administration in open-chest anesthetized dogs at dose of 1.0 mg/kg; format: functional, Canis lupus familiaris, Cardiac atrium
Canis familiaris [35] = species on record: Canis familiaris; test: Effect on the transmembrane potential of dog Purkinje fibers paced at a basic cycle length of stimulation of 1000 ms, repolarization time to -60 mV at 3 uM concentration; format: functional; conditions: Canis lupus familiaris, Purkinje fiber; summary of the method: as §2
Canis familiaris [36] = species on record: Canis familiaris; test: Effect on the transmembrane potential of dog Purkinje fibers paced at a basic cycle length of stimulation of 300 ms, repolarization time to -60 mV at 3 uM concentration; format: functional; conditions: Canis lupus familiaris, Purkinje fiber; summary of the method: as §2
[37] = Maximum rate of depolarization of the upstroke of the action potentia at 3 uM concentration; summary of the method: as §3
Canis familiaris [38] = species on record: Canis familiaris; test: Effect on the transmembrane potential of dog Purkinje fibers paced at a basic cycle length of stimulation of 1000 ms, repolarization time to -60 mV at 3 uM; format: functional; conditions: Canis lupus familiaris, Purkinje fiber; summary of the method: as §2
[39] = (§4) Maximum rate of depolarization of the upstroke of the action potential at 3 uM; summary of the method: as §3
[40] = as §4; summary of the method: as §3; remark: listed apart in the source
Canis familiaris [41] = test: Prodrug ventricular fibrillation threshold(VFT) in open-chest anesthetized dogs(Control = 8+/-1) at a dose of 2.5 mg/kg iv; format: functional, Canis lupus familiaris, Cardiac ventricle
Canis familiaris [42] = species on record: Canis familiaris; test: Effect on transmembrane potential of dog Purkinje fibers paced at a basic cycle length of stimulation of 300 ms, repolarization time to -60 mV at 3 uM; format: functional; conditions: Canis lupus familiaris, Purkinje fiber; summary of the method: as §2

CC(C)NCC(O)c1ccc(NS(C)(=O)=O)cc1 (stereo unspecified) [SOTALOL]
Change (Canis familiaris [1]): 19%
Change (Canis familiaris [2]): 57%
Change (Canis familiaris [3]): -1%
Change (Canis familiaris [4]): -28%
APD60 (Canis familiaris [5]): 18
Change (Canis familiaris [6]): -5%
APD60 (Canis familiaris [7]): 56
Change (Canis familiaris [8]): -7%
Change (Canis familiaris [9]): -16%
Change (Canis familiaris [10]): 25%
Change (Canis familiaris [11]): -17%
Change (Canis familiaris [12]): -27%
Change (Canis familiaris [13]): -1%
Change (Canis familiaris [14]): 42%

Cl.Cn1c(N2CCN(C(=O)c3ccc(NS(C)(=O)=O)cc3)CC2)nc2ccccc21
APD60 (Canis familiaris [15]): 17
Change (Canis familiaris [16]): 33%
APD60 (Canis familiaris [17]): 6
Vmax [18]: -3
APD60 (Canis familiaris [19]): 75
APD60 (Canis familiaris [20]): 33

Cc1cccc(CCN2CCC(C(=O)c3ccc(NS(C)(=O)=O)cc3)CC2)n1
Change (Canis familiaris [21]): 26%
Change (Canis familiaris [22]): 20%
Change (Canis familiaris [23]): 34%
APD60 (Canis familiaris [24]): 27
Change (Canis familiaris [25]): -2%
APD60 (Canis familiaris [5]): 21
Change (Canis familiaris [26]): -25%
Change (Canis familiaris [27]): -3%
Change (Canis familiaris [28]): -6%
APD60 (Canis familiaris [7]): 53
Change (Canis familiaris [29]): 1%
APD60 (Canis familiaris [30]): 74
Change (Canis familiaris [31]): -19%
Change (Canis familiaris [32]): 1%
Change (Canis familiaris [33]): -18%
Change (Canis familiaris [34]): 55%

CN(CCNc1nc2ccccc2n1C)S(=O)(=O)c1ccc(NS(C)(=O)=O)cc1.Cl
APD60 (Canis familiaris [35]): 67
APD60 (Canis familiaris [36]): 19
Vmax [18]: 1
Vmax [37]: 6

CN(CCN(C)c1nc2ccccc2n1C)C(=O)c1ccc(NS(C)(=O)=O)cc1.Cl
Change (Canis familiaris [21]): 10%
Change (Canis familiaris [2]): 44%
APD60 (Canis familiaris [35]): 65
Change (Canis familiaris [4]): -27%
Change (Canis familiaris [25]): -1%
Change (Canis familiaris [26]): -6%
Change (Canis familiaris [8]): -3%
APD60 (Canis familiaris [36]): 17
Vmax [18]: -5 and -3
Change (Canis familiaris [10]): 24%
Change (Canis familiaris [11]): -1%
Change (Canis familiaris [31]): 5%
Change (Canis familiaris [13]): -6%
Change (Canis familiaris [32]): -1%
Change (Canis familiaris [34]): 18%

CN(CCN(C)S(=O)(=O)c1ccc(NS(C)(=O)=O)cc1)c1nc2ccccc2n1C.Cl
APD60 (Canis familiaris [38]): 57
Vmax [39]: 13
APD60 (Canis familiaris [15]): 46
APD60 (Canis familiaris [17]): 24
Vmax [40]: 11
VFT (Canis familiaris [41]): 8 and 24
APD60 (Canis familiaris [42]): 40

CN(CCN(C)S(=O)(=O)c1ccc(NS(C)(=O)=O)cc1)c1ccc2ccccc2n1
APD60 (Canis familiaris [5]): 20
APD60 (Canis familiaris [7]): 46

CN(CCN(C)c1ccc2ccccc2n1)C(=O)c1ccc(NS(C)(=O)=O)cc1
APD60 (Canis familiaris [5]): 17
APD60 (Canis familiaris [7]): 36
